Assay results: PubChem BioAssay
The list shows a part of the results. Activity calls are given as the source filed them.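 The calls were made as follows, unless noted: active = mean inhibition across replicates above the hit cutoff set in the primary screen (cut at about 30% in these data); inactive = the rest.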

What follows are molecules tested against (Lyso)-N-acylphosphatidylethanolamine lipase (Mus musculus) (UniProt Q8VD66) (assay: mouse ABHD4 hydrolase blockers, triplicate – biochemical, fluorescence polarization, confirmation (AID 720658;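 also: 0% = wild-type ABHD4 with DMSO and 100% = catalytically dead S159A mutant with DMSO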)). Details: purified mABHD4, FP-Rh probe fluorescence polarization; at 8.92 µM; hits give high values.
Sequence of (Lyso)-N-acylphosphatidylethanolamine lipase (Mus musculus) (Q8VD66 whole entry, looked up): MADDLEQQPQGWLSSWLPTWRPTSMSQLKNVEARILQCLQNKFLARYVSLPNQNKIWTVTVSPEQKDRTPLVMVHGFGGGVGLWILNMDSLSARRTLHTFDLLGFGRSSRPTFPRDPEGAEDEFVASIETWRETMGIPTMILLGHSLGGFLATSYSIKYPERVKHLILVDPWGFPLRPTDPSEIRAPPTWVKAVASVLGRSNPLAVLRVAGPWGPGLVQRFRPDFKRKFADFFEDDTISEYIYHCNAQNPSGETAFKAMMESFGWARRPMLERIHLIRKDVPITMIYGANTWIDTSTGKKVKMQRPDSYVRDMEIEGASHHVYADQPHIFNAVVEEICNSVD
Summary of the method: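 Test system – wild-type mouse ABHD4 · Doses – single nominal compound dose 8.92 µM, 0.89% DMSO final · Also added – FP-Rh activity-based probe · Technique – fluorescence polarization, excitation 525 nm, emission 598 nm · Incubation – 45 min compound pretreatment plus 60 min FP-Rh labeling, 25 °C · Medium – HEPES-saline buffer with 0.01% Pluronic F-127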

| SMILES | inhibition |
| --- | --- |
| CC(C)COC(=O)n1c(=O)oc2ccc(S(=O)(=O)N3CCCCC3)cc21 | 49.4% (active) |
| NNc1nc2c(Cl)cccc2s1 | 24% (inactive) |
| CC/C(=C(/c1ccccc1)c1ccc(OCC[N+](C)(C)C)cc1)c1ccccc1 | 36.6% (active) |
| CCOc1ccc2nc(Nc3nc4ccc(NC(C)=O)cc4s3)sc2c1 | 30.9% (active) |
| COC(=O)c1oc2ccc(Br)cc2c1NC(C)=O | -0.79% (inactive) |
| OCCNc1nc(Nc2ccc(Cl)c(Cl)c2)nc2ccccc12 | 40.4% (active) |
| CC(C)c1ccc(CC(=O)N2CCC2(C)C(=O)NS(=O)(=O)c2ccc(C(C)(C)C)cc2)cc1 (stereo not given) | 68.5% (active) |
| Nc1[nH]c(C(=O)c2ccc(Br)cc2)c(-c2ccc3c(c2)OCO3)c1C(=O)NCCc1c[nH]c2ccccc12 | 36.9% (active) |
| CCOC(=O)Cn1c2c(n(-c3ccc(F)cc3)c1=O)C=C(c1ccccc1)[C@@H](C)C(C(=O)N(C)C1CCCCC1)=C2 | 29.3% (inactive) |
| Cc1oc2cc(Br)c(O)c(Br)c2c1C(=O)c1ccccc1 | 53% (active) |
| C/C(=N\NC(=O)c1ccc(C)cc1)C1C(=O)c2ccccc2C1=O | 35.3% (active) |
| CCOC(=O)[C@H]1Nc2ccc(Cl)cc2[C@@H]2[C@H]1C1CC(c3ccccc31)N2C(=O)OCc1ccccc1 (stereo not given in full) | 42% (active) |
| CCC(CO)Oc1cc(NC(=O)c2cccc(F)c2)c2ncn(C(C)C)c2c1 (stereo not given) | 1.62% (inactive) |
| COc1cc(/C=C2/C(=O)NN(c3cccc(Cl)c3)C2=O)cc(Br)c1O | 38.8% (active) |

Each molecule was assayed against Oxysterols receptor LXR-beta (Homo sapiens) (UniProt P55055) (assay: nonspecific reporter activation via LXR – cell-based, luminescence, HEK293, H. contortus campaign, counter-screen for hcDAF-12 agonist project, confirmation (AID 743027;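 active = mean percent activation of the reporter above a cutoff set as the average over tested compounds plus their standard deviation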)). Details: HEK293 Gal4-LXR tk-luc reporter, 24 h, at 6.8 µM, hits give high values, normalized: DMSO 0%, positive control 100%.
Sequence of Oxysterols receptor LXR-beta (Homo sapiens) (P55055 whole entry, looked up, the tested form may be a part): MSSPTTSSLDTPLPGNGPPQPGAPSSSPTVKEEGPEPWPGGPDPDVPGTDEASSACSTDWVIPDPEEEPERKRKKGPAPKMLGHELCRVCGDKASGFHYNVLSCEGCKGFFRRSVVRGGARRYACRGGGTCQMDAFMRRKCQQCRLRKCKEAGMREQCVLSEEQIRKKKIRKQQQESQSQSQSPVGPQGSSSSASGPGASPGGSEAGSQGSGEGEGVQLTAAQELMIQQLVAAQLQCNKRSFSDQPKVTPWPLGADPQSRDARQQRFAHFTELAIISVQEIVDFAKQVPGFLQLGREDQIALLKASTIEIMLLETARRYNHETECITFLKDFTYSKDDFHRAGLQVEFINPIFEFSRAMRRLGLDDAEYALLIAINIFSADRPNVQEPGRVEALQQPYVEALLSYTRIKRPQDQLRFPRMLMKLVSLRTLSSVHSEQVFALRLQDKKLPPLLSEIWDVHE
Summary of the method: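 Assay system: HEK293 Gal4-LXR luciferase reporter cells; schedule: one-day compound treatment at 37 °C; signal: One-Glo luciferase luminescence; control set: DMSO and positive control; replicates: triplicate wells per compound; doses: 6.8 µM single dose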

| SMILES | activation |
| --- | --- |
| Cc1cc(C)nc(Nc2n[nH]c(-c3ccccc3N)n2)n1 | 2.12% (inactive) |
| O=C(O)CN1c2cccc3cccc(c23)S1(=O)=O | -0.29% (inactive) |
| CCOc1ccc(C2c3[nH]c4ccccc4c3CCN2Cc2cn(CC)nc2C)cc1 (stereo not given) | -0.18% (inactive) |
| O=C(Cn1ccc([N+](=O)[O-])n1)NCc1cccs1 | -0.27% (inactive) |
| c1ccc2sc(NN=C3CCCC3)nc2c1 | 1.38% (inactive) |
| C(=N\Nc1ccc2ccccc2n1)/c1ccc2c(c1)OCO2 | 1.28% (inactive) |
| NNc1nc2c(Cl)cccc2s1 | -0.01% (inactive) |
| CCS(=O)(=O)N1Cc2ccccc2CC1C(=O)Nc1nc2ccc(F)cc2s1 (stereo not given) | 0.39% (inactive) |
| O=C(NC1CCCCC1)C(c1cc2ccccc2o1)n1c(=O)c(-c2ccco2)nc2ccccc21 (stereo not given) | 0.03% (inactive) |
| COc1ccc(CNC(=O)c2ccc3oc(C(C)C)nc3c2)cc1 | 0.72% (inactive) |
| Cc1cnc(NC(=O)c2ccc(Cl)nc2)s1 | 0.78% (inactive) |
| NS(=O)(=O)c1ccccc1NC(=O)c1c(O)c2ccccc2[nH]c1=O | 1.36% (inactive) |
| CN1CCc2ccccc2C1Cc1ccccc1NC(=O)c1sc2ccccc2c1Cl (stereo not given) | -0.05% (inactive) |

What follows are molecules tested on Nuclear hormone receptor DAF-12 (Haemonchus contortus) (assay: hcDAF-12 luciferase reporter activation, retest – cell-based, luminescence, HEK293, lit1-tk-luc, triplicate, confirmation (AID 743032;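 active = mean activation across triplicate tests above the threshold derived from the earlier primary screen, cut at about 5.5% in these data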;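 also: 0% = DMSO only wells and 100% = 3 µM Δ7-dafachronic acid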)). Details: HEK293 hcDAF-12 lit1-tk-luc reporter, at 6.8 µM, hits give high values, % of Δ7-dafachronic acid response.

| SMILES | activation |
| --- | --- |
| Cc1cc(C)nc(Nc2n[nH]c(-c3ccccc3N)n2)n1 | 8.91% (active) |
| O=C(O)CN1c2cccc3cccc(c23)S1(=O)=O | 1.3% (inactive) |
| CCOc1ccc(C2c3[nH]c4ccccc4c3CCN2Cc2cn(CC)nc2C)cc1 (stereo not given) | 3.63% (inactive) |
| O=C(Cn1ccc([N+](=O)[O-])n1)NCc1cccs1 | 1.71% (inactive) |
| c1ccc2sc(NN=C3CCCC3)nc2c1 | 6.89% (active) |
| C(=N\Nc1ccc2ccccc2n1)/c1ccc2c(c1)OCO2 | 4.85% (inactive) |
| NNc1nc2c(Cl)cccc2s1 | 1.23% (inactive) |
| CCS(=O)(=O)N1Cc2ccccc2CC1C(=O)Nc1nc2ccc(F)cc2s1 (stereo not given) | 6.53% (active) |
| O=C(NC1CCCCC1)C(c1cc2ccccc2o1)n1c(=O)c(-c2ccco2)nc2ccccc21 (stereo not given) | 5.1% (inactive) |
| COc1ccc(CNC(=O)c2ccc3oc(C(C)C)nc3c2)cc1 | 2.54% (inactive) |
| Cc1cnc(NC(=O)c2ccc(Cl)nc2)s1 | 11.4% (active) |
| NS(=O)(=O)c1ccccc1NC(=O)c1c(O)c2ccccc2[nH]c1=O | 9.27% (active) |
| CN1CCc2ccccc2C1Cc1ccccc1NC(=O)c1sc2ccccc2c1Cl (stereo not given) | 1.76% (inactive) |
